Measured values from ChEMBL document CHEMBL5661979, “Pharmacological inhibition of BMK1 suppresses tumor growth through promyelocytic leukemia protein” (Cancer Cell, 2010).
Active and inactive are the calls of the source. No cut-off for these calls is given here.

Columns and labels:
[1] = target: Epidermal growth factor receptor (Homo sapiens, UniProt P00533); assay: Inhibition of EGFR in human HeLa cells lysate at 2 uM pre incubated for 15 mins followed by ADP acyl phosphate probe addition and measured after 10 mins by LC-MS/MS analysis relative to control; format: subcellular; settings: time 25.0 min
[2] = Inhibition of CDK5/PRKX/PRKY in human HeLa cells lysate pre incubated for 15 mins followed by ATP acyl phosphate probe addition and measured after 10 mins by LC-MS/MS analysis; format: subcellular
Procedure, shortened: (§1)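 KiNativ profiling in HeLa lysate (5 mg/mL total protein). Lysate incubated 15 min with inhibitor at 50, 10, 2, 0.8 or 0 μM. ATP or ADP acylphosphate probe then added (5 μM final) and reacted 10 min. Reaction stopped with urea and analysed by targeted MS, using up to four fragment ions per kinase peptide-probe conjugate. % inhibition taken against untreated lysate. Run in duplicate.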

[3] = Inhibition of MAP3K2/3 in human HeLa cells lysate at 10 uM pre incubated for 15 mins followed by ATP acyl phosphate probe addition and measured after 10 mins by LC-MS/MS analysis relative to control; settings: 25 min, condition cancer
[4] = Inhibition of NEK6/7 in human HeLa cells lysate at 2 uM pre incubated for 15 mins followed by ATP acyl phosphate probe addition and measured after 10 mins by LC-MS/MS analysis relative to control; settings: 25 min, condition cancer
[5] = target: Tyrosine-protein kinase JAK1 (Homo sapiens, UniProt P23458); assay: Inhibition of JAK1 domain 2 in human HeLa cells lysate pre incubated for 15 mins followed by ADP acyl phosphate probe addition and measured after 10 mins by LC-MS/MS analysis; format: subcellular
[6] = test system: Lewis lung carcinoma; assay: Antitumor activity against mouse LL2 cells transfected with Ad-BMK1 allografted in C57Bl/6 mouse assessed as reduction tumor growth at 50 mg/kg, ip administered on day 7 post implantation measured after 17 days; format: functional, organism-based; settings: time 10.0 day
Procedure, shortened: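 LL/2 cells (1×10^6) were injected s.c. into C57Bl/6 mice; 6 per group. Ad-EV or Ad-BMK1(AEF) was given intratumorally on days 7, 11, 15 and 19. Drug was dosed at 50 mg/kg i.p. twice daily from day 8 to day 20; control groups received carrier solution.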

[7] = target: SRSF protein kinase 1 (Homo sapiens, UniProt Q96SB4); assay: Inhibition of SRPK1 in human HeLa cells lysate at 50 uM pre incubated for 15 mins followed by ATP acyl phosphate probe addition and measured after 10 mins by LC-MS/MS analysis relative to control; format: subcellular; settings: time 25.0 min
[8] = target: eIF-2-alpha kinase GCN2 (Homo sapiens, UniProt Q9P2K8); assay: Inhibition of GCN2 in human HeLa cells lysate pre incubated for 15 mins followed by ATP acyl phosphate probe addition and measured after 10 mins by LC-MS/MS analysis; format: subcellular
[9] = target: Protein kinase C theta type (Homo sapiens, UniProt Q04759); assay: Inhibition of PKCtheta in human HeLa cells lysate at 10 uM pre incubated for 15 mins followed by ATP acyl phosphate probe addition and measured after 10 mins by LC-MS/MS analysis relative to control; format: subcellular; settings: time 25.0 min
[10] = target: T1, Phosphatidylinositol 5-phosphate 4-kinase type-2 alpha (Homo sapiens) (UniProt P48426); assay: Inhibition of PIP5K2A LIP1 site in human HeLa cells lysate at 10 uM pre incubated for 15 mins followed by ADP acyl phosphate probe addition and measured after 10 mins by LC-MS/MS analysis relative to control; format: subcellular; settings: time 25.0 min
T1 sequence (whole entry): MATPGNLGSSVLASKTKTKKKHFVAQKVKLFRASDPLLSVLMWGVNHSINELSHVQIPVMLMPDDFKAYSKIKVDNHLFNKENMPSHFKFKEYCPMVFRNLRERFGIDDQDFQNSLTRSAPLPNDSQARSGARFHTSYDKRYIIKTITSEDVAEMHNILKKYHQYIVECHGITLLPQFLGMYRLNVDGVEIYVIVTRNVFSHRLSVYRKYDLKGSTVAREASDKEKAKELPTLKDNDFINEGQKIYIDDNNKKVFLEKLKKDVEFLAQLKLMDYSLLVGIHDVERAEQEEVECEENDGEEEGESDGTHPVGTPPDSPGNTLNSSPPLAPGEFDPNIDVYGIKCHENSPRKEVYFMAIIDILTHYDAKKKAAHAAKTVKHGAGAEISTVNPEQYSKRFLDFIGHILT

[11] = target: Ribosomal protein S6 kinase alpha-1 (Homo sapiens, UniProt Q15418); assay: Inhibition of C-terminal RPS6KA1 kinase domain (unknown origin) assessed as remaining activity at 10 uM by ATP-competition binding assay relative to control
[12] = target: Mitogen-activated protein kinase 14 (Homo sapiens, UniProt Q16539); assay: Inhibition of P38alpha interaction site in human HeLa cells lysate at 50 uM pre incubated for 15 mins followed by ATP acyl phosphate probe addition and measured after 10 mins by LC-MS/MS analysis relative to control; format: subcellular; settings: time 25.0 min
[13] = target: Serine/threonine-protein kinase 38-like (Homo sapiens, UniProt Q9Y2H1); assay: Inhibition of NDR2 in human HeLa cells lysate at 2 uM pre incubated for 15 mins followed by ADP acyl phosphate probe addition and measured after 10 mins by LC-MS/MS analysis relative to control; format: subcellular; settings: time 25.0 min
[14] = target: T2, Mixed lineage kinase domain-like protein (Homo sapiens) (UniProt Q8NB16); assay: Inhibition of MLKL in human HeLa cells lysate at 2 uM pre incubated for 15 mins followed by ADP acyl phosphate probe addition and measured after 10 mins by LC-MS/MS analysis relative to control; format: subcellular; settings: time 25.0 min
T2 sequence (whole entry): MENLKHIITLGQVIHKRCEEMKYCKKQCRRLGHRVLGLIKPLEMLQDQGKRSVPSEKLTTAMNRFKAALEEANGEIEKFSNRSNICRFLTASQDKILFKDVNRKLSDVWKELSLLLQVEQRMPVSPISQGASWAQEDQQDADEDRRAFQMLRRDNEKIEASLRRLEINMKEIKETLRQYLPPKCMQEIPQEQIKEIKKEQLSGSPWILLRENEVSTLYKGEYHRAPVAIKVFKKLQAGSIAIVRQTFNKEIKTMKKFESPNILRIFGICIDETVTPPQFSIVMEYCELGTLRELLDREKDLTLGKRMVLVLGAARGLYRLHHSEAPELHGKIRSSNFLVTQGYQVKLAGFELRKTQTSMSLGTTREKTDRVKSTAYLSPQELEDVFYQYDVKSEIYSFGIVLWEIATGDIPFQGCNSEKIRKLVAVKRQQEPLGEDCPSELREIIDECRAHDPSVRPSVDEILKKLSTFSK

[15] = target: Cyclin-dependent kinase 9 (Homo sapiens, UniProt P50750); assay: Inhibition of CDK9 in human HeLa cells lysate pre incubated for 15 mins followed by ADP acyl phosphate probe addition and measured after 10 mins by LC-MS/MS analysis; format: subcellular; procedure, shortened: as §1
[16] = target: Mitogen-activated protein kinase kinase kinase 5 (Homo sapiens, UniProt Q99683); assay: Inhibition of MAP3K5 in human HeLa cells lysate pre incubated for 15 mins followed by ATP acyl phosphate probe addition and measured after 10 mins by LC-MS/MS analysis; format: subcellular
[17] = target: Serine/threonine-protein kinase Nek1 (Homo sapiens) (UniProt Q96PY6); assay: Inhibition of NEK1 in human HeLa cells lysate at 50 uM pre incubated for 15 mins followed by ATP acyl phosphate probe addition and measured after 10 mins by LC-MS/MS analysis relative to control; format: subcellular; settings: time 25.0 min
Chain of Serine/threonine-protein kinase Nek1 (Homo sapiens) (Q96PY6 whole entry): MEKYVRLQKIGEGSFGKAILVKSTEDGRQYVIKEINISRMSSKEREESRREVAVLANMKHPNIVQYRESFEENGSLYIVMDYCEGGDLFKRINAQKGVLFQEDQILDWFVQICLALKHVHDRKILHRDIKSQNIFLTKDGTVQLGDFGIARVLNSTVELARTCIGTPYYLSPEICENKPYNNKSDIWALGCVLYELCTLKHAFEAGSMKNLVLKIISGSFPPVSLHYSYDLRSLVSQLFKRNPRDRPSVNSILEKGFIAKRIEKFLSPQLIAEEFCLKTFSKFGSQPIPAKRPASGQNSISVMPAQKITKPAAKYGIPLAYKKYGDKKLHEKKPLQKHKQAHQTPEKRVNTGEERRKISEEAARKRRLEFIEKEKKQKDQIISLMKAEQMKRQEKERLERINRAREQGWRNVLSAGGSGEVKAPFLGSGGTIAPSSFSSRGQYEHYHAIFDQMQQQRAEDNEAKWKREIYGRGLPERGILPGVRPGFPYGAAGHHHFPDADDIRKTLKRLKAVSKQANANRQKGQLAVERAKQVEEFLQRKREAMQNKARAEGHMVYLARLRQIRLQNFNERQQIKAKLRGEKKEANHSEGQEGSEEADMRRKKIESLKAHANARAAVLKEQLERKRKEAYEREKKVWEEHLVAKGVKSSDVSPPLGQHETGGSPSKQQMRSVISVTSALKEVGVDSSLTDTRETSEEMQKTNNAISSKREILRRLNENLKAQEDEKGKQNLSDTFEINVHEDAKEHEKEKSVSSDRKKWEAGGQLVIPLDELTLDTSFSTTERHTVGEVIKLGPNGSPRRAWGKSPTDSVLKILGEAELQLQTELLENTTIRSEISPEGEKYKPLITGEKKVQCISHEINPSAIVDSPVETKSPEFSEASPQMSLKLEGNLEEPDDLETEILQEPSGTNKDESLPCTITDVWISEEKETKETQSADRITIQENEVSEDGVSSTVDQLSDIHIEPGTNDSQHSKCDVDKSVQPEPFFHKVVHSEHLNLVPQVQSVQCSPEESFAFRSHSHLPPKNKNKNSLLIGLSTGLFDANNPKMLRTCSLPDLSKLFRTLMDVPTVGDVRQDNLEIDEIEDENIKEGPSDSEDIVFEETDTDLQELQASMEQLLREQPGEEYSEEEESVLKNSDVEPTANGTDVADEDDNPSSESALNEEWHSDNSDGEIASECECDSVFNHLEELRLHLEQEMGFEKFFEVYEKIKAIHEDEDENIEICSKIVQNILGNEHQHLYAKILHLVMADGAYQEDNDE

Chain of SRSF protein kinase 1 (Q96SB4 whole entry): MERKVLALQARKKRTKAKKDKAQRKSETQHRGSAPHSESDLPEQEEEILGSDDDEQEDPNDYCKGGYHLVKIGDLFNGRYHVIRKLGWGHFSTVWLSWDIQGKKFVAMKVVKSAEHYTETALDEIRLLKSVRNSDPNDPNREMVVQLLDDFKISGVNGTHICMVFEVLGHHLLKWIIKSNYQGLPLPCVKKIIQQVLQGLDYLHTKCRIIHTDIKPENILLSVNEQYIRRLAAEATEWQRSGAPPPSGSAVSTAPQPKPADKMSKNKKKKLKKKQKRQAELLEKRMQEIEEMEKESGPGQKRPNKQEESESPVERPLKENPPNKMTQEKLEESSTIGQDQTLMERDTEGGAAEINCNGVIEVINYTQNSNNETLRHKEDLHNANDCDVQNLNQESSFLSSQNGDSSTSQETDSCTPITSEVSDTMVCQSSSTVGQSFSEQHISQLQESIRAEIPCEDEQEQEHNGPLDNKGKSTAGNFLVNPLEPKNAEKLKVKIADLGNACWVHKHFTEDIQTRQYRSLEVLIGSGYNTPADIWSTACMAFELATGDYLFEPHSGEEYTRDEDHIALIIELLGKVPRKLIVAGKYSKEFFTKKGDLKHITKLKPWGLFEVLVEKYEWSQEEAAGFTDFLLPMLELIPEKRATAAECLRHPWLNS
Chain of Cyclin-dependent kinase 9 (P50750 whole entry): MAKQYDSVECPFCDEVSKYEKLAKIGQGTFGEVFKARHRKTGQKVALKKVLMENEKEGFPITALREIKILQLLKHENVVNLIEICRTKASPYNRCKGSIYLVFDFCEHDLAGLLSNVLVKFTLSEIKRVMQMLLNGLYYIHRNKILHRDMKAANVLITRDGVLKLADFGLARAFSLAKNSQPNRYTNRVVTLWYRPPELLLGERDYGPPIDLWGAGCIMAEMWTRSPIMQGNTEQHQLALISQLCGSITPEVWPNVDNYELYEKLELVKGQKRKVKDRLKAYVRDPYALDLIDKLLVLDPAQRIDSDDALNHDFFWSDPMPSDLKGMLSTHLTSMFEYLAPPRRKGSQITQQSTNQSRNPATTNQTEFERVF
Chain of Serine/threonine-protein kinase 38-like (Q9Y2H1 2-464 limits assumed): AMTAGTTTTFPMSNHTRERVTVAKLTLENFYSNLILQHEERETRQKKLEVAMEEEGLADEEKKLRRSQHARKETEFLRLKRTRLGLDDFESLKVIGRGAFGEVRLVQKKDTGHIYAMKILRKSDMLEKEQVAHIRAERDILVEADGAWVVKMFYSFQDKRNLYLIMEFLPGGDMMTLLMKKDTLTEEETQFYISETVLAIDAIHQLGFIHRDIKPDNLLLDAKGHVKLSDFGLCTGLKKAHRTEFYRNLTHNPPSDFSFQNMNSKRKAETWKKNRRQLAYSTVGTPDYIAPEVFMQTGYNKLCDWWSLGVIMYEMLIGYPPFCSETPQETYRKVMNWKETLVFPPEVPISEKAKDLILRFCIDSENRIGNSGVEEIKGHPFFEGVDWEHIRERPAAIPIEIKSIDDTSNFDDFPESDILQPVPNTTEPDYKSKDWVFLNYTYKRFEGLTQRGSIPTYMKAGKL
Chain of Epidermal growth factor receptor (P00533 whole entry): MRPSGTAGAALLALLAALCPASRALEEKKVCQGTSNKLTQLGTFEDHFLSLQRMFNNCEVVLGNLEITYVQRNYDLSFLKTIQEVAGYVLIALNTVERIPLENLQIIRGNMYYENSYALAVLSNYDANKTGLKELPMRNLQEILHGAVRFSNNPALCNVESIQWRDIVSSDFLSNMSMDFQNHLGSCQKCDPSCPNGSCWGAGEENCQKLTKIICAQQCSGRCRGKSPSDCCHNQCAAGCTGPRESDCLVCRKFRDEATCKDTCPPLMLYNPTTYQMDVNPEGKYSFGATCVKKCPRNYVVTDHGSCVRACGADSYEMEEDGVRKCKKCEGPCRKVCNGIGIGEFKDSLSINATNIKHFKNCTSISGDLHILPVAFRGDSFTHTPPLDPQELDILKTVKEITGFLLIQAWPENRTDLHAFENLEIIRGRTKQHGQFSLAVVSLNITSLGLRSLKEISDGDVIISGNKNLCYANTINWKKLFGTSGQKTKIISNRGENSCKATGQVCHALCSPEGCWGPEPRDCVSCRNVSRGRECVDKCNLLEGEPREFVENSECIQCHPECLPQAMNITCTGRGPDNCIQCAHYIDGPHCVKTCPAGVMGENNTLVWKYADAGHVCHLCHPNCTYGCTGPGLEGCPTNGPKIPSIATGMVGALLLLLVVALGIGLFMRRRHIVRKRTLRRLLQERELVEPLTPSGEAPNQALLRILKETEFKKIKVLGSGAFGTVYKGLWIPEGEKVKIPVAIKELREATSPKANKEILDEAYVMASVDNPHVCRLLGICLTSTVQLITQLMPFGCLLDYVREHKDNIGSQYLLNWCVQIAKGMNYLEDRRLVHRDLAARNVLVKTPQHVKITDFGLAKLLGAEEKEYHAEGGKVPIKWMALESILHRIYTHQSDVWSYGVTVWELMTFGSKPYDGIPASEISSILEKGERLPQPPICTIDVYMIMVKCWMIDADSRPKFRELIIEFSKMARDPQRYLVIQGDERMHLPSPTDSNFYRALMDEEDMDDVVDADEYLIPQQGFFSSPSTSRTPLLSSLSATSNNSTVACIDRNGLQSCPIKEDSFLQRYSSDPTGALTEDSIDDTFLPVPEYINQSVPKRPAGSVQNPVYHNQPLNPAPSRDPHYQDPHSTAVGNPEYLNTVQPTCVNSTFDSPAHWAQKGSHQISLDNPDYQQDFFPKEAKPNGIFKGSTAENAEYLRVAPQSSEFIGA
Chain of Mitogen-activated protein kinase 14 (Q16539 whole entry): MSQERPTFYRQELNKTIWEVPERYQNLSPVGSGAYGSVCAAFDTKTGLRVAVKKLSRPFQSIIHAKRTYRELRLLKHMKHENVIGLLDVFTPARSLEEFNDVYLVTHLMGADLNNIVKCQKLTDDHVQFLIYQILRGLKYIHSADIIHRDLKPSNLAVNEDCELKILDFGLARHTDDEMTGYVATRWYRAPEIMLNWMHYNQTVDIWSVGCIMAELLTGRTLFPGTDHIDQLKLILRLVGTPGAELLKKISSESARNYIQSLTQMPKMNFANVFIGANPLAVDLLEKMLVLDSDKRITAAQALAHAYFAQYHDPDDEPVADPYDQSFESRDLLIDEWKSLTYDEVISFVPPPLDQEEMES
Chain of Protein kinase C theta type (Q04759 whole entry, looked up): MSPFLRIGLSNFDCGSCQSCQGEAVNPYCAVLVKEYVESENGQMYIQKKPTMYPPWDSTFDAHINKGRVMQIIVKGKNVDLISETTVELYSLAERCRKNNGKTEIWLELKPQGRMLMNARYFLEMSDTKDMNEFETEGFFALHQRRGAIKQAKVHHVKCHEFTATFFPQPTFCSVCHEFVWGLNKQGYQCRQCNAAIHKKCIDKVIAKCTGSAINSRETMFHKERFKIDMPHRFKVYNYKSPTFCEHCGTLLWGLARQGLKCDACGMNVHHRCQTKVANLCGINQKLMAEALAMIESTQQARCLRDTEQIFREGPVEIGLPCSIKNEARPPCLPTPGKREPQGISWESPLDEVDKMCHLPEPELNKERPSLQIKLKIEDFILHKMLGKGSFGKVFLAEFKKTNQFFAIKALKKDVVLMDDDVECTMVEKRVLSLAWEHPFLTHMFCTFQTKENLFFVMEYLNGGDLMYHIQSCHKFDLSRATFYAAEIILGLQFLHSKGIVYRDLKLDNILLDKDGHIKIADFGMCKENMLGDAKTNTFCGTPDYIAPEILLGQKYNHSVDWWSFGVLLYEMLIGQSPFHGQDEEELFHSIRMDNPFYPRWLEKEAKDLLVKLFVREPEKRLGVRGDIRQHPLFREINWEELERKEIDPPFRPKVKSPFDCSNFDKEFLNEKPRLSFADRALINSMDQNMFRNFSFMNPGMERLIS

CCOc1cc(N2CCC(O)CC2)ccc1Nc1ncc2c(n1)N(C)c1ccccc1C(=O)N2C
inhibition [1]: 12.2% | IC50 [2]: > 50 µM | inhibition at 10 µM [3]: -7.8% | inhibition at 2 µM [4]: -4.1% | IC50 [5]: > 50 µM | Activity [6]: Active | inhibition [7]: -7.5% | IC50 [8]: > 50 µM | inhibition [9]: 12.4% | inhibition [10]: 5% | Activity [11]: 28% | inhibition [12]: -2.5% | inhibition [13]: 11.7% | inhibition [14]: 35.6% | IC50 [15]: > 50 µM | IC50 [16]: > 50 µM | inhibition [17]: -3.8%
